RAM network inh: inhibitors of the yeast RAM network, primary screen, dse1pr::URA3 reporter, 5-FOA selection; S. cerevisiae dse1pr::URA3 reporter, 5-FOA growth OD615, 2 d; analog-sensitive cbk1-as2 kinase mutant strain; 1.8% of 190,000 active; inhibition, % at 50 µM; AID 868, 2007;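 active = inhibition above a set limit, 3 SD over mean compound inhibition, cut at about 8.4% in these data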;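 also: 0% = DMSO-only wells with no growth and 100% = 10 µM 1-NA-PP1 full growth; inhibition rescues growth on 5-FOA so higher OD means more RAM inhibition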
Insulin prom inh: inhibitors of insulin promoter-driven GFP, primary screen, imaging, TRM-6 cells, eGFP reporter, cell count; reporter expression induced with tamoxifen; inhibition, % at 2 µM; 0.9% of 130,000 active;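 active = inhibition above the mean plus 3 SD, with well images judged a real hit on visual review, cut at about 60% in these data, passing the limit was not always enough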
BB579 growth dn: growth inhibitors of yeast BB579 in restrictive medium, primary screen, yeast lifespan-shortening project, S. cerevisiae; OD615, 48 h; inhibition, % at 10 µM; 0.51% of 140,000 active; AID 804, 2007;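 active = inhibition above a set limit, 3 SD over the mean compound inhibition, cut at about 44% in these data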
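controls = amphotericin B 10 µg/mL, positive | assay system = DeaD yeast strain BB579 | schedule = 48 h compound exposure at 30 °C after 4 h preincubation | detection = OD615 turbidity measurement | medium = restrictive CSMM-D medium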
Insulin prom up: insulin promoter activators in MIN6 cells, imaging, high-content screening, mouse beta cells. MIN6 insulin promoter-GFP reporter; stronger effect = higher value. z-score at 5 µM. 0.3% of 190,000 active. AID 1625, 2009;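 active = z-score above 3 at 5 µM with at least 500 cells counted in the well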
Yeast life ext: compounds extending yeast replicative lifespan, primary screen, S. cerevisiae, OD615; S. cerevisiae growth with nicotinamide; deaD strain in restrictive glucose medium; inhibition of the nicotinamide effect, % at 10 µM; 0.68% of 130,000 active;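 active = inhibition above a set limit, placed 3 SD over the median of all compounds, cut at about 26% in these data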;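 also: 0% = nicotinamide-treated wells and 100% = cells grown without nicotinamide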
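Assay system: DeaD-strain S. cerevisiae. Medium: CSMM-D glucose medium, restrictive. Reagent: nicotinamide, 1.5 mM, co-present with compound. Compound: 10 µM single point, 0.25% DMSO. Schedule: culture preincubation 4 h, compound exposure 48 h, both 30 °C. Detection: absorbance at 615 nm.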
* = called active by the depositor. Only some compounds are listed: those with a hit (about 3% of all), similar ones and a draw of the others.

For COC(=O)N/N=C/c1ccc(OS(=O)(=O)c2ccc(C)cc2)c(OC)c1 the results were RAM network inh -1 and Insulin prom up 0.3.
CCOC(=O)c1c(/N=C/c2cc([N+](=O)[O-])ccc2O)sc(C)c1C was read as RAM network inh -1, Insulin prom inh -7, BB579 growth dn 61*, Insulin prom up 0.21 and Yeast life ext -2.
For COc1ccc(OC)c(-c2c3cc(O)c(=O)cc-3oc3cc(O)c(O)cc23)c1 the results were RAM network inh 7, Insulin prom inh -149, BB579 growth dn 63*, Insulin prom up -0.57 and Yeast life ext 0.
For COc1cc(CNCCN2CCOCC2)ccc1OCc1cccc(Cl)c1 the results were RAM network inh 0, BB579 growth dn 53* and Yeast life ext -15.
`O=C(NNC(=O)c1cccs1)c1ccco1` gave RAM network inh -1 and Insulin prom up -0.16.
COc1ccccc1-c1cc(C(=O)N2CCN(c3ccc(F)cc3)CC2)no1 was read as RAM network inh 9.4*, BB579 growth dn -47, Insulin prom up 0.13 and Yeast life ext -11.
`CN(Cc1ccccc1)CC(O)COc1ccc(CNCc2ccc(Cl)s2)cc1` (stereo not given) gave RAM network inh 2 and Insulin prom up 0.98.
For O=C(NCc1ccccc1)C1=C[C@@H](c2csc3ccccc23)C[C@@H](OCCCCO)O1 the results were RAM network inh 11*.
`N#Cc1c(N)nc(SCC(=O)C23CC4CC(CC(C4)C2)C3)c(C#N)c1-c1ccc(Cl)cc1` gave RAM network inh 5, Insulin prom inh -6, BB579 growth dn -51, Insulin prom up -0.31 and Yeast life ext -4.
`COc1ccc(/C=C/C(=O)NC(=S)Nc2ccc(S(=O)(=O)Nc3cc(OC)ncn3)cc2)cc1` gave RAM network inh 8.7*, Insulin prom inh 21 and Insulin prom up 0.11.
Cc1ccc(C)c(SCC(=O)OC/C(O)=C(\C#N)c2nc3ccccc3[nH]2)c1 was read as RAM network inh 8.5* and Insulin prom inh -40.
For COc1ccccc1NC(=O)CN(Cc1ccco1)C(=O)c1cc2ccccc2o1 the results were RAM network inh 3, Insulin prom inh -36 and Insulin prom up -0.52.
`COc1cccc(C(=O)N(Cc2nc(-c3cccc(C)c3)no2)C(C)C)c1OC` gave RAM network inh 2, Insulin prom inh -290, BB579 growth dn -49 and Yeast life ext 4.
Screening O=C(NCC1CCCO1)c1ccccc1 (stereo not given) returned RAM network inh 0, Insulin prom inh 3, BB579 growth dn 8, Insulin prom up 0.83 and Yeast life ext -5.
For CC(C)(C)c1ccc(C(=O)NC(=S)NNC(=O)c2cccs2)cc1 the results were RAM network inh 1, Insulin prom inh -100, BB579 growth dn 67*, Insulin prom up -1.1 and Yeast life ext -5.
For COC(=O)c1cc(=O)n(CCc2ccccc2F)c(=Nc2ccc(F)c(Cl)c2)s1 the results were RAM network inh 10*, BB579 growth dn -22, Insulin prom up -0.14 and Yeast life ext 6.
`O=C(O)/C=C/c1ccc2ccccc2n1` gave RAM network inh 1, Insulin prom inh 12, BB579 growth dn -30 and Insulin prom up 1.3.
For CCOc1ccc(C(=O)NC(=S)N(Cc2ccccc2)Cc2ccccc2)cc1 the results were RAM network inh 8.6*, Insulin prom inh 0, BB579 growth dn -2, Insulin prom up -0.95 and Yeast life ext -24.
`Cc1ccccc1Oc1cc(-n2ncc(Cl)c(Cl)c2=O)ncn1` gave RAM network inh 1, Insulin prom inh -270, BB579 growth dn -31, Insulin prom up inconclusive and Yeast life ext 46*.
`CCC(C)c1ccccc1NC(=O)C(C)N(C)Cc1cccc(OC)c1` (stereo not given) gave RAM network inh 1 and Insulin prom up 0.21.
For COc1ccccc1-c1cc(SC)c(C#N)c(=O)o1 the results were RAM network inh 9.3*, Insulin prom inh -26, BB579 growth dn -26, Insulin prom up -0.05 and Yeast life ext 26*.
`O=C1OC(N2CCN(C/C=C/c3ccccc3)CC2)c2ccccc21` (stereo not given) gave RAM network inh 1, Insulin prom inh 83*, BB579 growth dn -61, Insulin prom up -0.15 and Yeast life ext 4.
`O=C1/C(=C/c2ccsc2)N2CCC1CC2` gave Insulin prom up 0.37.
Screening COc1ccc(-c2cc(=O)c3ccccc3s2)cc1 returned RAM network inh 8.8*, BB579 growth dn -34, Insulin prom up 0.62 and Yeast life ext -29.
Screening CCCN(CCC)S(=O)(=O)c1ccc(C(=O)NCc2ccc3c(c2)OCO3)cc1 returned RAM network inh 0, BB579 growth dn -36, Insulin prom up -0.18 and Yeast life ext 4.
Screening COc1ccc(CNC(=O)CN(Cc2ccc(Cl)cc2)S(=O)(=O)c2ccccc2)cc1 returned RAM network inh 8.6*, Insulin prom inh -55, BB579 growth dn -30 and Yeast life ext 6.
`Cc1c(CCOC(=O)c2cc([N+](=O)[O-])cc([N+](=O)[O-])c2)sc[n+]1CCCCS(=O)(=O)[O-]` gave RAM network inh 0 and Insulin prom up 0.47.
For COc1ccc(-n2nnnc2SCC(=O)c2cccc(OC)c2)cc1 the results were RAM network inh 8, BB579 growth dn -28, Insulin prom up -0.16 and Yeast life ext -8.
For CCN(CC(O)Cn1c2ccccc2c2ccccc21)S(=O)(=O)c1ccc(F)cc1 (stereo not given) the results were RAM network inh 11*, Insulin prom inh -17, BB579 growth dn -43, Insulin prom up 0.05 and Yeast life ext -9.
CC1CN(c2ncnc3c2c(-c2ccccc2)cn3-c2ccc(F)cc2)CC(C)O1 (stereo not given) was read as RAM network inh 8.7* and Insulin prom up -1.8.
`Cc1cc(C)n2nc(C(=O)N/N=C/c3cccs3)nc2n1` gave RAM network inh -1 and Insulin prom up 0.03.
For Cc1nc2c([nH]c3ccccc32)c(=O)n1N the results were RAM network inh 0, Insulin prom inh 100* and Insulin prom up -0.34.
Screening Nc1ccc(-c2nc3nc(N)nc(N)c3nc2-c2ccc(N)cc2)cc1 returned Insulin prom up 4.9*.
`c1ccc(-c2noc(-c3ccncc3)n2)nc1` gave RAM network inh 3, Insulin prom inh -61, BB579 growth dn -27, Insulin prom up 0.41 and Yeast life ext -32.
Screening Cc1cc(N/N=C/c2ccc(O)cc2O)nc(-c2ccccc2O)n1 returned RAM network inh 10*, Insulin prom inh 44, BB579 growth dn -36, Insulin prom up 0.02 and Yeast life ext 0.
